# From ChEMBL document CHEMBL1123059, “2-(beta-Arylethylamino)- and 4-(beta-arylethylamino)quinazolines as phosphodiesterase inhibitors” (J Med Chem, 1985)
# Tests used:
# Cavia porcellus [1] = species: Cavia porcellus; assay: Percentage relaxation of guinea pig tracheal preparation relative to papaverine at 70 uM; type: functional, Trachea
# Outline: (§1)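 Spiral trachea strips from female Hartley guinea pigs (300-500 g) were held in Krebs-Henseleit at 37 °C under 95% O2/5% CO2. Cumulative doses of the hydrochloride salt were given, then papaverine 10 μg/mL as the supramaximal reference. Relaxation at the stated concentration is given as % of papaverine maximum, with vehicle-corrected controls.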
# [2] = system: cAMP phosphodiesterase (Bos taurus); assay: Ratio of Ki/Km for inhibition of bovine heart cAMP-phosphodiesterase
# [3] = target: cAMP phosphodiesterase (Bos taurus); assay: Inhibition of bovine heart cAMP-phosphodiesterase
# [4] = target: cAMP phosphodiesterase (Bos taurus); assay: Inhibition of bovine heart cAMP-phosphodiesterase; remark: listed apart in the source
# Cavia porcellus [5] = species: Cavia porcellus; assay: Percentage relaxation of guinea pig tracheal preparation relative to papaverine at 98 uM; type: functional, Trachea; outline: as §1
# Cavia porcellus [6] = species: Cavia porcellus; assay: Relaxation in guinea pig tracheal preparation relative to papaverine, range 162-589; type: functional; conditions: Trachea, read-out: ED50 (the source's name)
# Cavia porcellus [7] = species: Cavia porcellus; assay: Percentage relaxation of guinea pig tracheal preparation relative to papaverine at 84 uM; type: functional, Trachea; outline: as §1
# Cavia porcellus [8] = species: Cavia porcellus; assay: Relaxation in guinea pig tracheal preparation relative to papaverine, range 63.1-79.4; type: functional; conditions: Trachea, read-out: ED50 (the source's name)
# Cavia porcellus [9] = species: Cavia porcellus; assay: Relaxation in guinea pig tracheal preparation relative to papaverine; type: functional; conditions: Trachea, read-out: ED50 (the source's name)
# Cavia porcellus [10] = species: Cavia porcellus; assay: Percentage relaxation of guinea pig tracheal preparation relative to papaverine at 20 uM; type: functional, Trachea; outline: as §1
# Cavia porcellus [11] = species: Cavia porcellus; assay: Percentage relaxation of guinea pig tracheal preparation relative to papaverine at 42 uM; type: functional, Trachea; outline: as §1
# Cavia porcellus [12] = species: Cavia porcellus; assay: Relaxation in guinea pig tracheal preparation relative to papaverine, range 33.1-91.2; type: functional; conditions: Trachea, read-out: ED50 (the source's name)
# Cavia porcellus [13] = species: Cavia porcellus; assay: Relaxation in guinea pig tracheal preparation relative to papaverine, range 52.5-75.9; type: functional; conditions: Trachea, read-out: ED50 (the source's name)
Ratio [2],IC50 [3] [µM],IC50 [4] [µM],Structure (SMILES),other results
0.107,16,,CCN(CC)c1nc(NCCc2ccccc2)c2cc(OC)c(OC)cc2n1,Max relaxation (Cavia porcellus [1]): 29%
0.64,,350,CCN(CC)c1nc(NCC(O)c2ccccc2)c2cc(OC)c(OC)cc2n1 (stereo not drawn),Max relaxation (Cavia porcellus [5]): 46%
0.054,,87,CCN(CC)c1nc(NCCc2ccccc2)nc2cc(OC)c(OC)cc12,EC50 (Cavia porcellus [6]): 234 µM
1.15,295,,CCN(CC)c1nc(NCC(O)c2cccc(O)c2)nc2cc(OC)c(OC)cc12 (stereo not drawn),Max relaxation (Cavia porcellus [7]): 11.5%
,,,Cn1c(=O)c2nc[nH]c2n(C)c1=O [THEOPHYLLINE],EC50 (Cavia porcellus [8]): 70.8 µM
0.43,432,,CCN(CC)c1nc(NCC(O)c2cc(O)cc(O)c2)nc2cc(OC)c(OC)cc12.Cl (stereo not drawn),EC50 (Cavia porcellus [9]): 26.9 µM
0.73,,610,CCN(CC)c1nc(NCC(O)c2cccc(O)c2)c2cc(OC)c(OC)cc2n1.Cl (stereo not drawn),Max relaxation (Cavia porcellus [10]): 28%
0.69,339,,CCN(CC)c1nc(NCC(O)c2ccc(O)c(CO)c2)nc2cc(OC)c(OC)cc12.Cl (stereo not drawn),Max relaxation (Cavia porcellus [11]): 36%
1.88,328,,CCN(CC)c1nc(NCC(O)c2ccccc2)nc2cc(OC)c(OC)cc12 (stereo not drawn),EC50 (Cavia porcellus [12]): 49 µM
0.81,,428,CCN(CC)c1nc(NCC(O)c2ccc(O)c(CO)c2)c2cc(OC)c(OC)cc2n1.Cl (stereo not drawn),EC50 (Cavia porcellus [13]): 63.1 µM
